Series [1] is described as follows: Cytotoxicity against human THP1 cells after 24 hrs by erythrosin B staining. The series is classed as cell-based. Conditions: THP-1 cells, read-out: LD50. The gist of the method: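 THP-1 monocytes given five increasing concentrations (1-50 μM for the flavone; 1-100 μM for indomethacin) from DMSO stocks, final DMSO 0.1%, in RPMI 1640 with 10% FBS. Incubated 24 h at 37 C, 5% CO2. Cells were mixed 1:1 with 0.1% erythrosin B in PBS and counted by hemocytometer, with unstained cells taken as viable. LD50 was calculated from dose-response curves.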

The subject of series [2] is THP-1. The series can be described thus: Antiinflammatory activity against human THP1 cells of assessed as inhibition of LPS-induced TNFalpha protein synthesis at 10 uM pretreated for 1 hr before LPS challenge measured after 2 to 10 hrs. The class given is functional, cell-based.
The test system of series [3] is THP-1. The series can be described thus: Antiinflammatory activity against human THP1 cells of assessed as inhibition of LPS-induced TNFalpha gene expression at 10 uM pretreated for 1 hr before LPS challenge measured after 2 hrs by RT-qPCR relative to control. The series is classed as functional. An outline of the steps:
(§1)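 THP-1 monocytes, PMA-differentiated to macrophages, pretreated 1 h with compound in DMSO (0.1% final), then stimulated with 1 μg/mL LPS. Cells lysed in wells at 2, 4, 6 and 10 h post-LPS; TaqMan two-step RT-qPCR, ROX-normalized, ΔΔCT with unstimulated control set to 1. Means ± SE, three independent experiments.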

The subject of series [4] is THP-1. The series can be described thus: Antiinflammatory activity against human THP1 cells of assessed as inhibition of LPS-induced TNFalpha gene expression at 10 uM pretreated for 1 hr before LPS challenge measured after 2 to 10 hrs by RT-qPCR. The series is classed as functional, cell-based. An outline of the steps: as §1
(In general: In qPCR the cycle at which signal appears reflects the starting amount.)

Series [5] has as its system THP-1. The series can be described thus: Antiinflammatory activity against human THP1 cells of assessed as inhibition of LPS-induced TNFalpha protein synthesis at 10 uM pretreated for 1 hr before LPS challenge measured after 2 to 10 hrs relative to control. The series is classed as functional.
Series [6] has as its system THP-1. The series can be described thus: Antiinflammatory activity against human THP1 cells of assessed as inhibition of LPS-induced COX-2 gene expression at 10 uM pretreated for 1 hr before LPS challenge measured after 4 hrs by RT-qPCR. The series is classed as functional, cell-based. The gist of the method:
as §1

The target in series [7] is T1, Prostaglandin G/H synthase 2 (Homo sapiens, UniProt P35354).
T1 sequence (P35354 whole entry): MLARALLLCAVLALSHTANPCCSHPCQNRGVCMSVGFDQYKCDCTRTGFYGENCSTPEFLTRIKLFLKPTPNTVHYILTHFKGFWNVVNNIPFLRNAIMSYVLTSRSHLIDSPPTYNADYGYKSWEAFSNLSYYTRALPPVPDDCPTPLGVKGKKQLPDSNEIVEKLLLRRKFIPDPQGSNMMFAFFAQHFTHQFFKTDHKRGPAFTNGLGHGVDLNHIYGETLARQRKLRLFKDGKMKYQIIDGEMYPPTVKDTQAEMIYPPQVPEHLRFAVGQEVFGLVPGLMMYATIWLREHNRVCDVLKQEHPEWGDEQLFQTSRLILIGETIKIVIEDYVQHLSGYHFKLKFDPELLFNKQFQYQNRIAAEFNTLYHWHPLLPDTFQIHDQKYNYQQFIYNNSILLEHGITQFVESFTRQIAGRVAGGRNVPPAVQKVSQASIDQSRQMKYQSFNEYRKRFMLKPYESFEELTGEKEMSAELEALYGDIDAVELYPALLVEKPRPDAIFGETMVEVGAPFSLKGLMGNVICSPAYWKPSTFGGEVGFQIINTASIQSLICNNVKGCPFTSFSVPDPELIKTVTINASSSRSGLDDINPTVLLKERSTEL
The series can be described thus: Inhibition of human recombinant COX-2 assessed as PGE2 production from arachidonic acid after 20 mins enzyme immunoassay.

Series [8] in a line: Selectivity ratio of IC50 for human recombinant COX2 to IC50 for ram seminal vesicle COX1. The class given is tissue-based. An outline of the steps: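 Enzymes were human recombinant COX-2 (0.5 unit/reaction) and ram seminal vesicle COX-1 (1 unit/reaction), in 0.1 M Tris/HCl pH 8.0 with 5 μM hematin, 18 mM L-epinephrine, 50 μM EDTA. Compound in DMSO was preincubated 5 min at room temperature, then arachidonic acid was added for 20 min at 37 °C. PGE2 was read by competitive EIA at 405 nm. IC50 came from regression on ≥3 concentrations, with four independent experiments. Selectivity was taken as the COX-2/COX-1 IC50 ratio.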

In series [9] the test system is THP-1. The series can be described thus: Antiinflammatory activity against human THP1 cells assessed as inhibition of LPS-induced ZFP36 gene expression at 10 uM pretreated for 1 hr before LPS challenge measured after 2 hrs by RT-qPCR relative to control. The class given is functional. An outline of the steps:
as §1

Series [10] deals with THP-1. The series can be described thus: Antiinflammatory activity against human THP1 cells assessed as inhibition of LPS-induced NFKB p65 subunit translocation to nucleus at 10 uM pretreated for 1 hr before LPS challenge relative to control. The series is classed as functional. The gist of the method: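 PMA-differentiated THP-1 macrophages pretreated 1 h (0.1% DMSO vehicle), then 1 μg/mL E. coli 0111:B4 LPS; harvested 1 h after LPS by trypsinization/scraping. Cytoplasmic and nuclear fractions separated; p65 quantified in each by transcription-factor ELISA-type kit, cytoplasm/nuclear ratio calculated. Means ± SE, three independent experiments, three measurements each.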

Series [11] concerns RAW264.7. The series can be described thus: Antiinflammatory activity against mouse RAW264.7 cells assessed as iNOS gene expression. The class given is functional, cell-based.
The subject of series [12] is RAW264.7. The series can be described thus: Antiinflammatory activity against mouse RAW264.7 cells assessed as nitric oxide production. The series is classed as functional, cell-based.
The target in series [13] is T2, Prostaglandin G/H synthase 1 (Ovis aries, UniProt P05979).
T2 sequence (P05979 whole entry): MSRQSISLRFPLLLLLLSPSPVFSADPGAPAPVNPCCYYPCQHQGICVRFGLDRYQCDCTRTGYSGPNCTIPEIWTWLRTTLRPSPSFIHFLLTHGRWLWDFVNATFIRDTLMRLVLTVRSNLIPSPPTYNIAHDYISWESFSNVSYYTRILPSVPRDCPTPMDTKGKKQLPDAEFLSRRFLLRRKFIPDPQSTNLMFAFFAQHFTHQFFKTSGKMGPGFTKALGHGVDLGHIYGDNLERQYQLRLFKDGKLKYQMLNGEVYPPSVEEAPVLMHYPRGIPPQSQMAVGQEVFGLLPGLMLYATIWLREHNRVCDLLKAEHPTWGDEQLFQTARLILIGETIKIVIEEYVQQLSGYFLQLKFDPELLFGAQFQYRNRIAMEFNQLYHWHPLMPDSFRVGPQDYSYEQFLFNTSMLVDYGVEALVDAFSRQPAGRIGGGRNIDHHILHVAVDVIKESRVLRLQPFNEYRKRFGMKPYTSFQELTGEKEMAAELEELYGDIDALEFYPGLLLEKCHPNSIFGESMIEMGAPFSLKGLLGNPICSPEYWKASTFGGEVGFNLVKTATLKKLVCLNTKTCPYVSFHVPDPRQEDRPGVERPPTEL
The series can be described thus: Inhibition of ram seminal vesicle COX-1 assessed as PGE2 production from arachidonic acid after 20 mins enzyme immunoassay. The class given is tissue-based.

Series [14] concerns THP-1. The series can be described thus: Antiinflammatory activity against human THP1 cells assessed as increase in LPS-induced ZFP36 gene expression at 10 uM pretreated for 1 hr before LPS challenge measured after 4 hrs by RT-qPCR relative to control.

The structures appear in SMILES notation. Active and inactive are the calls of the source. The rule behind the calls is not given here.

As a reminder, the IC50 is the concentration at which inhibition is half-maximal.

In the case of `CC(C)=CCc1c(-c2ccc(O)cc2O)oc2cc3c(c(O)c2c1=O)C=CC(C)(C)O3` [CUDRAFLAVONE B], in [1], the CC50 at 24 h was 47.6 µM. Also, the result with THP-1 [2], with THP-1 [4] and with THP-1 [6] was Active. In addition, the Ratio in the series with THP-1 [3] worked out at 5.8; in the series with THP-1 [5], 20; in the series with THP-1 [14], 2. In addition, the results for the IC50 in [7] and in series [13] were 2500 nM and 1500 nM, respectively. In addition, the Ratio IC50 in series [8] turned out to be 1.7. Further, the “fold change (FC)” value with THP-1 [9] is listed as 5.8; with THP-1 [10], 3.2. Moreover, the Activity result with RAW264.7 [11] and with RAW264.7 [12] was “Dose-dependent effect” each time.

`COc1ccc2c(c1)c(CC(=O)O)c(C)n2C(=O)c1ccc(Cl)cc1` [INDOMETHACIN]: in series [1], the CC50 at 24 h was greater than 100 µM. For the same molecule, the result with THP-1 [4], with THP-1 [9] and in the series with THP-1 [10] was Active.

These data come from ChEMBL document CHEMBL1773034 (J Nat Prod, 2011).
